Here are results for 5 molecules from ChEMBL document CHEMBL5126501, “Therapeutic potential for coxibs-nitric oxide releasing hybrids in cystic fibrosis” (Eur J Med Chem, 2021).

For data set [1], the target named is T1, Prostaglandin G/H synthase 2 (Homo sapiens) (UniProt P35354).
T1 sequence (whole entry): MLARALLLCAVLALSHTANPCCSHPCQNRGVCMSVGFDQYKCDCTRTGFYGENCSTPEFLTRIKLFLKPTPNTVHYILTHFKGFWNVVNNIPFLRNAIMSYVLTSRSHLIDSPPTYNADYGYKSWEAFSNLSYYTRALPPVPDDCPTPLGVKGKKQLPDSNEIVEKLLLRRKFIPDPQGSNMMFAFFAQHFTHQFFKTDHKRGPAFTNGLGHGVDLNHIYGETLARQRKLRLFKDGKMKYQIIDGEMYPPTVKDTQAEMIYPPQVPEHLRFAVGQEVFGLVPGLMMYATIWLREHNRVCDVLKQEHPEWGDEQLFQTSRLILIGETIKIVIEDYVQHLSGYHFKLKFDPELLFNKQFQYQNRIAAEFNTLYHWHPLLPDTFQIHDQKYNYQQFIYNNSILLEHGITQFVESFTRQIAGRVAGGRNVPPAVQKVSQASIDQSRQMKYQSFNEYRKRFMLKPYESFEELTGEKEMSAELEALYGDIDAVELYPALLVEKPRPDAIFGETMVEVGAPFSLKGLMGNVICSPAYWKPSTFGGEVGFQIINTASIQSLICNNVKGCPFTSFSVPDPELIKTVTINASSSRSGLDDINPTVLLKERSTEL
As to the kind of experiment: Inhibition of human recombinant COX-2 assessed as […] production at 10 uM using arachidonic acid as substrate preincubated for 10 mins followed by substrate addition and measured after 2 mins by enzyme immunoassay relative to control. The conditions noted are these: time 12.0 min. A digest of the protocol:
(§1)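 PGE2 production was measured with test compound and compared with control samples to give % inhibition. Values are means of n = 3 experiments. IC50 was obtained by fitting a sigmoidal dose–response equation with variable slope.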

Data set [2] concerns the target T2, Prostaglandin G/H synthase 1 (Ovis aries, UniProt P05979).
T2 sequence (P05979 whole entry): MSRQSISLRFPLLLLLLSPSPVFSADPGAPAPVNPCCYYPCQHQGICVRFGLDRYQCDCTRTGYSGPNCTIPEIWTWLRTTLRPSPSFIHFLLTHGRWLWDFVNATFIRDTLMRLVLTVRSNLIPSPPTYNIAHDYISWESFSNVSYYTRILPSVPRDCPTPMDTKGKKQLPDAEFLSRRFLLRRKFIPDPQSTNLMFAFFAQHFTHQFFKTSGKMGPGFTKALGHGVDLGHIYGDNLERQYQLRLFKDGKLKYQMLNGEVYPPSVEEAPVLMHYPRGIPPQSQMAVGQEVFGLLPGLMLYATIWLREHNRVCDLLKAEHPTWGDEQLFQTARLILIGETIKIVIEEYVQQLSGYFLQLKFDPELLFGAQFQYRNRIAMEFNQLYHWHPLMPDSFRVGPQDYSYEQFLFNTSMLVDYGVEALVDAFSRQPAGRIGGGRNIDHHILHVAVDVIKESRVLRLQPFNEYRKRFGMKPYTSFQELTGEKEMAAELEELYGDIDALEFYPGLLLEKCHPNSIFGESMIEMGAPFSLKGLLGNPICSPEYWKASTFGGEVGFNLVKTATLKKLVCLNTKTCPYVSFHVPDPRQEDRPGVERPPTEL
Nature of the data set: Inhibition of ovine COX-1 assessed as […] production using arachidonic acid as substrate preincubated for 10 mins followed by substrate addition and measured after 2 mins by enzyme immunoassay. The gist of the method: as §1

Data set [3] relates to Aorta. As to the kind of experiment: Vasorelaxant activity in KCl induced normotensive Wistar rat endothelium-denuded aortic rings contraction assessed as maximal vasorelaxing response at 10 uM relative to control. The class given is functional. A digest of the protocol:
(§2)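 Rat aortic rings were precontracted with KCl. Vasorelaxing efficacy (Emax) is the % reversal of the KCl-induced vasoconstriction. Potency is pIC50, the −log of the molar concentration giving 50% of Emax. ODQ was used to check for NO dependence.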

In data set [4] the test system is Aorta. Nature of the data set: Vasorelaxant activity in KCl induced normotensive Wistar rat endothelium-denuded aortic rings contraction assessed as decrease in contractile tone. The class given is functional, tissue-based. The gist of the method:
as §2

For data set [5], the system named is Mus musculus. Nature of the data set: Analgesic activity against acetic acid induced mouse model assessed as number of writhes at 10 mg/kg, po measured after 30 mins by abdominal constriction test. As to conditions: 0.5 h. The class given is functional. A digest of the protocol: (§3)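 Mice were dosed orally, with carboxymethylcellulose (CMC) as vehicle, 30 min before an acetic acid (0.6%) challenge. Abdominal constrictions (writhes) were counted. Values are means of at least seven mice, and percent writhing reduction is relative to vehicle-treated mice. Statistics were P<0.05 and P<0.01 versus vehicle.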

For data set [6], the system named is Mus musculus. As to the kind of experiment: Analgesic activity against acetic acid induced mouse model assessed as number of writhes at 1 mg/kg, po measured after 30 mins by abdominal constriction test. Type of data set: functional. The conditions noted are these: 0.5 h. The gist of the method:
as §3

The test system of data set [7] is Mus musculus. Nature of the data set: Analgesic activity against acetic acid induced mouse model assessed as number of writhes at 3 mg/kg, po measured after 30 mins by abdominal constriction test. The class given is functional. As to conditions: 0.5 h. The gist of the method:
as §3

The test system of data set [8] is Mus musculus. As to the kind of experiment: Analgesic activity against acetic acid induced mouse model assessed as reduction in writhing at 10 mg/kg, po by abdominal constriction test. The class given is functional. Also on record: scale not given: the % may be the effect or the level left. A digest of the protocol:
as §3
On the technique in general: Writhing tests count abdominal constrictions after an irritant is injected.

In data set [9] the test system is Mus musculus. Nature of the data set: Analgesic activity against acetic acid induced mouse model assessed as reduction in writhing at 1 mg/kg, po by abdominal constriction test. The class given is functional. Further details: scale not given: the % may be the effect or the level left. A digest of the protocol: as §3
Data set [10] has as its system Mus musculus. Nature of the data set: Analgesic activity against acetic acid induced mouse model assessed as reduction in writhing at 3 mg/kg, po by abdominal constriction test. Further details: scale not given: the % may be the effect or the level left. The class given is functional. The gist of the method: as §3
The test system of data set [11] is Liver. Nature of the data set: NO releasing activity in rat liver homogenate assessed as nitrite formation measured after 120 mins. As to conditions: tissue homogenate, 2 h. Type of data set: ADME, tissue-based. The gist of the method:
(§4)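 Compounds were incubated in rat liver homogenate. Inorganic nitrite and nitrate, the stable NO metabolites, were quantified over time, with the reading taken at 120 min of incubation.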

Data set [12] has as its system Liver. As to the kind of experiment: NO releasing activity in rat liver homogenate assessed as nitrate formation measured after 120 mins. The conditions noted are these: tissue homogenate, 2 h. The class given is ADME, tissue-based. The gist of the method: as §4
For data set [13], the system named is Mus musculus. As to the kind of experiment: Analgesic activity against acetic acid induced mouse model assessed as number of writhes at 5 mg/kg, po measured after 30 mins by abdominal constriction test. The class given is functional. As to conditions: 0.5 h.
Data set [14] relates to Mus musculus. Nature of the data set: Analgesic activity against acetic acid induced mouse model assessed as number of writhes at 20 mg/kg, po measured after 30 mins by abdominal constriction test. The class given is functional. As to conditions: 0.5 h. A digest of the protocol:
as §3

In data set [15] the test system is Mus musculus. As to the kind of experiment: Analgesic activity against acetic acid induced mouse model assessed as number of writhes at 40 mg/kg, po measured after 30 mins by abdominal constriction test. The class given is functional. The conditions noted are these: 0.5 h. The gist of the method:
as §3

The test system of data set [16] is Mus musculus. Nature of the data set: Analgesic activity against acetic acid induced mouse model assessed as reduction in writhing at 5 mg/kg, po by abdominal constriction test. Further details: scale not given: the % may be the effect or the level left. The class given is functional.
For data set [17], the system named is Mus musculus. As to the kind of experiment: Analgesic activity against acetic acid induced mouse model assessed as reduction in writhing at 20 mg/kg, po by abdominal constriction test. Type of data set: functional. Further details: scale not given: the % may be the effect or the level left. The gist of the method: as §3
Data set [18] has as its system Mus musculus. Nature of the data set: Analgesic activity against acetic acid induced mouse model assessed as reduction in writhing at 40 mg/kg, po by abdominal constriction test. Type of data set: functional. Further details: scale not given: the % may be the effect or the level left. The gist of the method: as §3

By inhibition is commonly meant how much of the control response was suppressed. As a reminder, the IC50 is the point on the concentration scale where inhibition reaches its midpoint. For orientation: Emax means the maximal effect, on the per cent scale that the assay sets.

For `Cc1c(CC(=O)NCCO)cc(-c2ccc(S(N)(=O)=O)cc2)n1-c1cccc(F)c1`, the inhibition in data set [1] turned out to be 15%.
As for `Cc1c(CC(=O)NCCO[N+](=O)[O-])cc(-c2ccc(S(N)(=O)=O)cc2)n1-c1cccc(F)c1`, the values for the IC50 in [2] and in data set [4] were > 10 µM and 3.24 µM, respectively. Moreover, in data set [1], the inhibition came to 45%. Moreover, the Emax at 10 µM in data set [3] turned out to be 67.5%. Besides, the Activity is 16.7 in data set [5]; 21.8 in [6]; 19.4 in data set [7]; 50.3% in data set [8]; 35.1% in [9]; 42.3% in data set [10].
Take `COc1ccc2cc([C@H](C)C(=O)OCCCCO[N+](=O)[O-])ccc2c1` [NAPROXCINOD]: the figures for the Activity in data set [11] and in [12] were 28 µM and 340.1 µM, respectively.
With `Cc1c(CC(=O)NCCO)cc(-c2ccc(S(N)(=O)=O)cc2)n1-c1ccc(F)cc1`, the inhibition in data set [1] stood at 18%.
Turning to `Cc1c(CC(=O)NCCO[N+](=O)[O-])cc(-c2ccc(S(N)(=O)=O)cc2)n1-c1ccc(F)cc1`, the IC50 was > 10 µM in [2] and 1.51 µM in data set [4]. Also, in [1], the inhibition came to 16%. Further, the Emax at 10 µM in data set [3] worked out at 74.9%. In addition, the Activity in [13] came out at 26.7; in data set [5], 18.5; in data set [14], 15.8; in data set [15], 16.7; in data set [16], 20.5%; in data set [8], 44.9%. For the same molecule, the figures for the Activity in data set [17] and in [18] were 53% and 50.3%, respectively.
